Measurements taken from ChEMBL document CHEMBL1146214, “Bioactive cardenolides from the stems and twigs of Nerium oleander” (J Nat Prod, 2007).
pIC50: −log10 of the molar value.

How the values were obtained:
WI-38 VA13 = experiment: Growth inhibition of human VA13 cells; format: functional, cell-based
Method in brief: (§1)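 Growth inhibition assayed in normal human fibroblasts WI-38, their malignant transformant VA-13, and human liver tumour HepG2 cells; IC50 reported.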

[1] = Reversal of multidrug resistance assessed as effect on calcein accumulation in MDR-human 2780 AD cells at 25 ug/ml relative to control; format: functional
Method in brief: (§2)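 Multidrug-resistant human ovarian cancer 2780AD cells were loaded with calcein AM in the presence of test compound at 0.25, 2.5 or 25 μg/mL. Intracellular calcein, formed by enzymatic hydrolysis, was measured by fluorescence and expressed relative to a no-compound control. Values are means of triplicate determinations.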

[2] = Reversal of multidrug resistance assessed as effect on calcein accumulation in MDR-human 2780 AD cells at 2.5 ug/ml relative to control; format: functional; method in brief: as §2
A549 [3] = experiment: Inhibition of induction of ICAM1 expression in human A549 cells in presence of TNFalpha after 1 hr; format: functional, cell-based; details: A549, 1 h
Method in brief: (§3)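 A549 cells (2 × 10⁴ cells/well) were pretreated with a range of compound concentrations for 1 h, then stimulated with IL-1α or TNF-α for 6 h. Surface ICAM-1 was detected with primary and secondary antibodies plus enzyme substrate, read as absorbance at 415 nm. Expression was taken as % of control after subtracting the unstimulated background. IC50 was derived from this, using triplicate cultures.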

HepG2 = experiment: Growth inhibition of human HepG2 cells; format: functional, cell-based; method in brief: as §1
A549 [4] = experiment: Inhibition of induction of ICAM1 expression in human A549 cells in presence of IL1-alpha after 1 hr; format: functional, cell-based; details: A549, 1 h; method in brief: as §3
A549 [5] = experiment: Viability of human A549 cells by MTT assay after 24 hrs; format: cell-based; details: A549, 24 h
Method in brief: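 A549 cells were exposed to serial compound dilutions for 24 h, and viability was measured by MTT. Viability % was taken as background-corrected absorbance relative to control. IC50 was derived from this, using triplicate cultures.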

[6] = Reversal of multidrug resistance assessed as effect on calcein accumulation in MDR-human 2780 AD cells at 0.25 ug/ml relative to control; format: functional; method in brief: as §2
[7] = Growth inhibition of human WI38 cells; format: cell-based; details: WI-38; method in brief: as §1
[8] = Reversal of multidrug resistance assessed as effect on calcein accumulation in MDR-human 2780 AD cells at 2.5 ug/ml relative to verapamil; format: functional
Method in brief: (§4)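 Multidrug-resistant 2780AD ovarian cancer cells were incubated with calcein AM plus test compound at 0.25, 2.5 or 25 μg/mL. Cellular calcein accumulation was read by fluorescence and expressed as a percentage of the verapamil response. Values are based on triplicate determinations.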

[9] = Reversal of multidrug resistance assessed as effect on calcein accumulation in MDR-human 2780 AD cells at 25 ug/ml relative to verapamil; format: functional; method in brief: as §4
[10] = Reversal of multidrug resistance assessed as effect on calcein accumulation in MDR-human 2780 AD cells at 0.25 ug/ml relative to verapamil; format: functional; method in brief: as §4

CO[C@@H]1C[C@H](O[C@H]2CC[C@@]3(C)[C@H](CC[C@@H]4[C@@H]3CC[C@]3(C)[C@@H](C5=CC(=O)OC5)[C@@H](OC(C)=O)C[C@]43O)C2)O[C@H](C)[C@@H]1O
pIC50 (WI-38 VA13): 6.77 | Activity [1]: 75% | Activity [2]: 77% | pIC50 (A549 [3]): 6.51 | pIC50 (HepG2): 5.82 | pIC50 (A549 [4]): 6.29 | pIC50 (A549 [5]): < 3.50 | Activity [6]: 67% | pIC50 [7]: 7.05

C[C@]12CC[C@H](O)C[C@H]1CC[C@@H]1[C@@H]2CC[C@]2(C)[C@@H](C3=CC(=O)OC3)CC[C@]12O [DIGITOXIGENIN]
pIC50 (WI-38 VA13): 5.72 | Activity [1]: 66% | Activity [2]: 74% | pIC50 (HepG2): 4.74 | pIC50 (A549 [4]): 6.21 | pIC50 (A549 [5]): < 3.50 | Activity [6]: 86% | pIC50 [7]: 4.93

CO[C@@H]1C[C@H](O[C@H]2CC[C@@]3(C)[C@@H](CC[C@@H]4[C@@H]3CC[C@]3(C)[C@@H](C5=CC(=O)OC5)[C@@H](OC(C)=O)C[C@]43O)C2)O[C@H](C)[C@@H]1O
Activity [8]: 128% | pIC50 (WI-38 VA13): 6.14 | Activity [1]: 109% | Activity [2]: 126% | pIC50 (A549 [3]): 4.77 | Activity [9]: 82% | pIC50 (A549 [4]): 4.67 | pIC50 (A549 [5]): < 4.00 | Activity [6]: 105% | Activity [10]: 113% | pIC50 [7]: 4.64

CC(=O)O[C@H]1C[C@]2(O)[C@@H]3CC[C@@H]4C[C@@H](O)CC[C@]4(C)[C@H]3CC[C@]2(C)[C@H]1C1=CC(=O)OC1
pIC50 (WI-38 VA13): 6.80 | Activity [1]: 99% | Activity [2]: 100% | pIC50 (A549 [3]): 6.44 | pIC50 (HepG2): 6.70 | pIC50 (A549 [4]): 6.28 | pIC50 (A549 [5]): < 4.00 | Activity [6]: 92% | pIC50 [7]: 5.77

CO[C@@H]1C[C@H](O[C@H]2CC[C@@]3(C)[C@H](CC[C@@]45O[C@@]46C[C@H]4O[C@@]4(C4=CC(=O)OC4)[C@@]6(C)CC[C@H]35)C2)O[C@H](C)[C@@H]1O
Activity [1]: 97% | Activity [2]: 96% | pIC50 (A549 [3]): 4.34 | pIC50 (HepG2): 4.13 | pIC50 (A549 [4]): 4.21 | pIC50 (A549 [5]): < 4.00 | Activity [6]: 104% | pIC50 [7]: 4.39

CO[C@H]1C[C@H](O[C@H]2CC[C@@]3(C)[C@H](CC[C@@H]4[C@@H]3CC[C@]3(C)[C@@H](C5=CC(=O)OC5)[C@@H](OC(C)=O)C[C@]43O)C2)O[C@H](C)[C@@H]1O
pIC50 (WI-38 VA13): 6.62 | Activity [1]: 91% | Activity [2]: 81% | pIC50 (HepG2): 6.09 | pIC50 (A549 [4]): 6.24 | pIC50 (A549 [5]): < 3.00 | Activity [6]: 90% | pIC50 [7]: 7.10

CO[C@@H]1C[C@H](O[C@H]2CC[C@@]3(C)[C@H](CC[C@@]45O[C@@]46CC=C(C4=CC(=O)OC4)[C@@]6(C)CC[C@H]35)C2)O[C@H](C)[C@@H]1O
Activity [1]: 99% | Activity [2]: 89% | pIC50 (A549 [4]): 3.88 | pIC50 (A549 [5]): < 3.50 | Activity [6]: 88%

COc1cccc2c1C(=O)c1c(O)c3c(c(O)c1C2=O)C[C@@](O)(C(=O)CO)C[C@@H]3O[C@H]1C[C@H](N)[C@H](O)[C@H](C)O1 [DOXORUBICIN]
pIC50 (WI-38 VA13): 6.40 | pIC50 (HepG2): 5.89 | pIC50 [7]: 6.15

CO[C@@H]1C[C@H](O[C@H]2CC[C@@]3(C)[C@H](CC[C@@H]4[C@@H]3CC[C@]3(C)[C@@H](C5=CC(=O)OC5)CC[C@]43O)C2)O[C@H](C)[C@@H]1O
pIC50 (WI-38 VA13): 6.74 | Activity [1]: 96% | Activity [2]: 89% | pIC50 (A549 [3]): 6.32 | pIC50 (HepG2): 5.82 | pIC50 (A549 [4]): 6.70 | pIC50 (A549 [5]): < 3.50 | Activity [6]: 93% | pIC50 [7]: 7.15

CO[C@@H]1C[C@H](O[C@H]2CC[C@@]3(C)[C@H](CC[C@]4(O)[C@@H]3CC[C@]3(C)[C@@H](C5=CC(=O)OC5)CC[C@@]34O)C2)O[C@H](C)[C@@H]1O
pIC50 (WI-38 VA13): 5.80 | Activity [1]: 112% | Activity [2]: 107% | pIC50 (A549 [3]): 5.23 | pIC50 (HepG2): 5.33 | pIC50 (A549 [4]): 5.22 | pIC50 (A549 [5]): < 4.00 | Activity [6]: 112% | pIC50 [7]: 5.03

CO[C@H]1C[C@H](O[C@H]2CC[C@@]3(C)[C@H](CC[C@@]45O[C@@]46CC=C(C4=CC(=O)OC4)[C@@]6(C)CC[C@H]35)C2)O[C@H](C)[C@@H]1O
pIC50 (WI-38 VA13): 4.07 | Activity [1]: 102% | Activity [2]: 100% | pIC50 (A549 [3]): 4.26 | pIC50 (HepG2): 4.09 | pIC50 (A549 [4]): 4.16 | pIC50 (A549 [5]): < 4.00 | Activity [6]: 99% | pIC50 [7]: 4.79

CC(=O)O[C@H]1C(=O)[C@@]2(C)[C@H]([C@H](OC(=O)c3ccccc3)[C@]3(O)C[C@H](OC(=O)[C@H](O)[C@@H](NC(=O)c4ccccc4)c4ccccc4)C(C)=C1C3(C)C)[C@]1(OC(C)=O)CO[C@@H]1C[C@@H]2O [PACLITAXEL]
pIC50 [7]: 7.40

CO[C@@H]1C[C@H](O[C@H]2CC[C@@]3(C)[C@H](CC[C@@]45O[C@@]46CC[C@H](C4=CC(=O)OC4)[C@@]6(C)CC[C@H]35)C2)O[C@H](C)[C@@H]1O
pIC50 (WI-38 VA13): 4.87 | Activity [1]: 112% | Activity [2]: 102% | pIC50 (HepG2): 4.12 | pIC50 (A549 [4]): 4.86 | pIC50 (A549 [5]): < 3.50 | Activity [6]: 92% | pIC50 [7]: 4.48

CO[C@H]1C[C@H](O[C@H]2CC[C@@]3(C)[C@H](CC[C@@H]4[C@@H]3CC[C@]3(C)[C@@H](C5=CC(=O)OC5)CC[C@]43O)C2)O[C@H](C)[C@@H]1O
pIC50 (WI-38 VA13): 6.10 | Activity [1]: 86% | Activity [2]: 83% | pIC50 (A549 [3]): 6.80 | pIC50 (HepG2): 6.85 | pIC50 (A549 [4]): 6.70 | pIC50 (A549 [5]): < 4.00 | Activity [6]: 89% | pIC50 [7]: > 7.70
